The source of these data is ChEMBL document CHEMBL1126557, “Novel antiasthmatic agents with dual activities of thromboxane A2 synthetase inhibition and bronchodilation. 2. 4-(3-Pyridyl)-1(2H)-phthalazinones” (J Med Chem, 1993).

Where only a bound is given, the exact number is not on record here.

The subject of assay [1] is Cavia porcellus. The assay is described as follows: Tested in vivo for anaphylactic bronchoconstriction in OA sensitized guinea pig at intraduodenal dose of 10 mg/kg for 30 min. Type of assay: functional. To be noted: Lung, 0.5 h. In outline:
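Male Hartley guinea pigs (300–400 g) sensitized by ip and sc injection of 50 mg ovalbumin 15 days earlier. Anesthetized with pentobarbital 35 mg/kg ip, insufflation pressure recorded. Compound 10 mg/kg intraduodenal 30 min before challenge with OA aerosol (10 mg/mL, 10 s, ultrasonic nebulizer) through a by-passed ventilatory system. Reported as % inhibition.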

The test system of assay [2] is Cavia porcellus. The assay is described as follows: Tested in vivo for spasmogen inhalation induced collapse in conscious guinea pig in presence of acetylcholine (0.2%). Format: functional. The procedure, abridged:
(§1)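 Male guinea pigs (400–500 g), conscious, dosed orally with compound or vehicle, then placed in chambers. At 1 h, exposed for 9 min to spasmogen aerosol (acetylcholine 0.2% or histamine 0.03%). Time to collapse recorded; no collapse within 9 min counted as full protection. ≥3 doses tested. RD100 is the oral dose prolonging collapse time by 100 s over vehicle.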

Assay [3] relates to Cavia porcellus. The assay is described as follows: Tested in vivo for spasmogen inhalation induced collapse in conscious guinea pig in presence of histamine (0.03%). Type of assay: functional. The procedure, abridged:
as §1

The subject of assay [4] is Cavia porcellus. The assay is described as follows: Tested in vivo for histamine-induced bronchoconstriction in guinea pig at intraduodenal dose of 60 mg/kg. Format: functional. In outline:
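Male Dunkin-Hartley guinea pigs under ip pentobarbital (35 mg/kg), jugular vein and trachea cannulated, ventilated at 10 mL/kg, 60 strokes/min; insufflation pressure recorded by transducer. Histamine (1–5 μg/kg iv) repeated every 10 min until the control response was reproducible. Drug given intraduodenally through a catheter 30 min before histamine challenge.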

Assay [5] is filed under the species Cavia porcellus. The assay is described as follows: In vitro inhibitory effect on the contraction of guinea pig tracheal strips was examined for spontaneous contraction. Type of assay: functional. To be noted: Trachea.
The species entered for assay [6] is Cavia porcellus. The assay is described as follows: In vitro inhibitory effect on the spasmogen-contracted guinea pig tracheal strips in presence of acetylcholine. To be noted: Trachea. Type of assay: functional. In outline: (§2)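 Tracheal strips in oxygenated Krebs-Henseleit, preincubated 60 min with indomethacin (3 μM) to remove spontaneous tone, resting tension 1 g. Contraction induced by acetylcholine (10^-5 M final) or histamine (10^-4 M final), with indomethacin present. Compound added cumulatively […]. […] IC50 taken from the concentration-response curve.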

For assay [7], the species on record is Cavia porcellus. The assay is described as follows: In vitro inhibitory effect on the spasmogen-contracted guinea pig tracheal strips in presence of histamine. Format: functional. To be noted: Trachea. The procedure, abridged: as §2
In assay [8] the test system is Cavia porcellus. The assay is described as follows: In vivo inhibitory effect on airway constriction induced by histamine 2-5 micro g/kg iv at 1 min after 10 mg/kg iv dose of compound. Type of assay: functional. The procedure, abridged: (§3)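 Male Dunkin-Hartley guinea pigs anesthetized with pentobarbital 35 mg/kg ip, jugular vein and trachea cannulated, ventilated at 10 mL/kg, 60 strokes/min. Insufflation pressure recorded. Histamine 2–5 μg/kg iv repeated every 10 min until a reproducible control response. Compound 10 mg/kg iv 1 min before the next challenge.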

Assay [9] has as its target T1, Thromboxane-A synthase (Rattus norvegicus) (UniProt P49430).
T1 sequence (whole entry): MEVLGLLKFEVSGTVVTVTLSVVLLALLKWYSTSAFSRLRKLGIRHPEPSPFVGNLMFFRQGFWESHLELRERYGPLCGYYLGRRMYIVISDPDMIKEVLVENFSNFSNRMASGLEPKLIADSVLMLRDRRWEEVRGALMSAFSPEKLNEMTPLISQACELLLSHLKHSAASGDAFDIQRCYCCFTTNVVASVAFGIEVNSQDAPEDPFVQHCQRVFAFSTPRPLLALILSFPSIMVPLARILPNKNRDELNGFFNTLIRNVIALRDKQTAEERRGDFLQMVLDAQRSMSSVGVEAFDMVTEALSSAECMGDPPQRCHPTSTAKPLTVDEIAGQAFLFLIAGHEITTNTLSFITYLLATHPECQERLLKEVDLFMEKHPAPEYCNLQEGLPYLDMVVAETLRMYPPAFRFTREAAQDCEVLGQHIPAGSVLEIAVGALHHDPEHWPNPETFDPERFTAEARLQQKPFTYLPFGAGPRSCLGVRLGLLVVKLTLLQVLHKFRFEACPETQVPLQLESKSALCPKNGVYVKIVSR
The assay is described as follows: Tested ex vivo against TXA2 production in rat serum at 1 hr after peroral dose of 30 mg/kg and anesthetized with ether. Format: functional, organism-based. More on the design: dose 30 mg/kg. In outline:
(§4)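 Male SD rats (240–260 g), fasted 20 h, dosed orally with compound in 0.5% carboxymethylcellulose or vehicle alone. At 1 h, ether anesthesia and 2 mL cardiac blood taken and clotted at 37 °C for 90 min.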

For assay [10], the species on record is Cavia porcellus. The assay is described as follows: In vitro bronchodilatory activity in guinea pig isolated tracheal strips. To be noted: Trachea. Format: functional.
Assay [11] relates to Cavia porcellus. The assay is described as follows: Tested in vivo for histamine-induced bronchoconstriction in guinea pig at intraduodenal dose of 10 mg/kg for 30 min. Format: functional. To be noted: 0.5 h. In outline:
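Anesthetized, ventilated guinea pigs (pentobarbital 35 mg/kg ip) with insufflation pressure recorded. Histamine 2–5 μg/kg iv given repeatedly until a reproducible response. Compound 10 mg/kg injected into the duodenum through a catheter 30 min before histamine challenge. Expressed as % inhibition of the control response.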

For assay [12], the system named is Cavia porcellus. The assay is described as follows: In vivo inhibitory effect on airway constriction induced by histamine 2-5 ug/kg iv at 1 min after 10 mg/kg iv dose of compound. Format: functional. In outline:
as §3

Assay [13] concerns Rattus norvegicus. The assay is described as follows: Tested ex vivo against serum TXB2 production at 1 hr after oral dose of 3 mg/kg of drug to rat. Type of assay: functional. In outline: as §4
Assay [14] concerns Rattus norvegicus. The assay is described as follows: Tested ex vivo against serum TXB2 production at 1 hr after oral dose of 30 mg/kg of drug to rat. Type of assay: functional. In outline: as §4
Assay [15] addresses T2, Thromboxane-A synthase (Homo sapiens, UniProt P24557).
T2 sequence (P24557 whole entry): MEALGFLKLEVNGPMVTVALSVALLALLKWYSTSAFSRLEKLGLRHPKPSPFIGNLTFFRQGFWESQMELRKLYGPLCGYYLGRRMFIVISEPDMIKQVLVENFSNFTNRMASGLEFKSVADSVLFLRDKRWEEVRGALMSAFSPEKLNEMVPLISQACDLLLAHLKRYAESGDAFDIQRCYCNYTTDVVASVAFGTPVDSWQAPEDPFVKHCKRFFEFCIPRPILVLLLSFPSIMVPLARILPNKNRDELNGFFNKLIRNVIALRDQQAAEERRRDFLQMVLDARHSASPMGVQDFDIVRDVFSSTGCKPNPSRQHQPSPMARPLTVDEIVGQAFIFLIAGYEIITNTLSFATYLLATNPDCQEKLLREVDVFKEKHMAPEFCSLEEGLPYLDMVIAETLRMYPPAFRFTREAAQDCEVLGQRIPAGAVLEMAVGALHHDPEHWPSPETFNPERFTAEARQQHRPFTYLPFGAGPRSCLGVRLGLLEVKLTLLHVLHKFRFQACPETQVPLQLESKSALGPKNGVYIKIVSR
The assay is described as follows: Tested in vitro against TXA2 synthetase inhibitory activity in human microsome. In outline: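 Commercial human platelet microsomes. Preincubated with compound for 3 min at 25 °C in Tris-HCl 15 mM, NaCl 140 mM, glucose 10 mM, pH 7.6. Arachidonic acid 1–3 μM added, then 3 min at 25 °C. Stopped by chilling and acidifying to pH 3 with HCl, centrifuged, supernatant TXB2 measured by RIA.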

For assay [16], the target named is T2, Thromboxane-A synthase. The assay is described as follows: Tested in vitro against TXA2 synthetase inhibitory activity in human platelet. In outline: (§5)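 Citrated human or rat blood centrifuged to platelet-rich plasma and platelets resuspended in Krebs-Henseleit at 1×10^8 cells/mL. Used for TXB2 production.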
Assay [17] concerns the target T2, Thromboxane-A synthase. The assay is described as follows: Tested in vitro against TXA2 synthetase inhibitory activity in human whole blood. Type of assay: tissue-based. In outline: (§6)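 Non-anticoagulated human or rat blood split into 0.5-mL aliquots, each with one drug concentration or vehicle. Vortexed, then clotted 60 min at 37 °C. Serum deproteinized with EtOH and TXB2 measured by RIA. % inhibition against control.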

Assay [18] has as its target T3, Thromboxane-A synthase (Rattus norvegicus, UniProt P49430).
T3 sequence (P49430 whole entry): T1 sequence (whole entry)
The assay is described as follows: Tested in vitro against TXA2 synthetase inhibitory activity in rat platelet. In outline:
as §5

Assay [19] has as its target T3, Thromboxane-A synthase. The assay is described as follows: Tested in vitro against TXA2 synthetase inhibitory activity in rat whole blood. Type of assay: tissue-based. The procedure, abridged: as §6
Assay [20] has as its system Thromboxane-A synthase (Oryctolagus cuniculus). The assay is described as follows: Tested in vitro against rabbit thromboxane A2 synthetase (TXA2) at 1 uM.

In the case of `Cn1c(=O)c2[nH]cnc2n(C)c1=O.Cn1c(=O)c2[nH]cnc2n(C)c1=O.NCCN` [AMINOPHYLLINE], the inhibition in vivo (usually the share of the control response that was lost under treatment) at 10 mg/kg in assay [1] turned out to be 42%; in assay [8] it was 86%. Further, the RD100 in assay [2] was 66 mg/kg; in assay [3] it was over 60 mg/kg. Moreover, the inhibition in vivo at 60 mg/kg in [4] came out at 87%. Further, the IC50 (as a rule, the concentration that inhibits the measured activity by half) in assay [5] was determined as 44 µM; in [6] it was 300 µM; in assay [7], 320 µM. Further, the inhibition – broadly, the share of the control response that was lost under treatment – in assay [9] worked out at 0%.
Turning to `CCn1nc(-c2cccnc2)c2ccccc2c1=O`, the IC50 in assay [10] is 1.32 µM; in [5] it was 1.6 µM; in [6], 57 µM; in [7], 46 µM; in [15] it was 1.6 µM; in assay [16], 27.9 µM. The 50% inhibitory concentration (IC50) was determined as 2.3 µM in [17], 1.3 µM in [18] and 1.7 µM in assay [19]. For the same molecule, the inhibition in vivo at 10 mg/kg came out at 71% in assay [1], 72% in [11] and 100% in [12]. The RD100 in assay [2] was 3.8 mg/kg; in assay [3], 6.5 mg/kg. In assay [13], this molecule showed an inhibition in vivo at 3 mg/kg of 66%. Moreover, in assay [14], the inhibition in vivo at 30 mg/kg was 92%. The inhibition in assay [9] stood at 92%; in [20], 87%.
Take `Cn1nc(-c2cncs2)c2ccccc2c1=O`: the IC50 in assay [10] is 1.58 µM; in [5], 1.8 µM; in assay [6] it was 46 µM; in [7] it was 28 µM; in assay [15] it was 3.9 µM; in assay [16] it was 0.5 µM. The IC50 amounted to 8.7 µM in [17], 0.3 µM in [18] and 3.3 µM in assay [19]. Further, the inhibition in vivo at 10 mg/kg in assay [1] is 61%; in [11] it was 68%. Moreover, the RD100 in assay [2] is 6.6 mg/kg; in assay [3], 11.2 mg/kg. Moreover, in [13], the inhibition in vivo at 3 mg/kg is 50%. Further, the inhibition in vivo at 30 mg/kg in assay [14] came to 83%. In addition, in assay [9], the inhibition is 83%.
